Measurements: ChEMBL document CHEMBL1151459, “Bile and unsaturated fatty acids inhibit the binding of cholera toxin and Escherichia coli heat-labile enterotoxin to GM1 receptor” (Antimicrob Agents Chemother, 2008)
The source made the active and inactive calls. The rule behind the calls is not given here.

What was measured:
[1] = Binding affinity to Vibrio cholerae cholera toxin assessed as inhibition of cholera toxin binding to ganglioside GM1 receptor treated 15 mins before receptor addition by ELISA
[2] = Binding affinity to Vibrio cholerae cholera toxin assessed as quenching of intrinsic fluorescence by two-state binding model assay
[3] = Inhibition of intestinal fluid accumulation in rabbit ligated ileal loop model assessed as fluid level at 1.65 mM injected in presence of cholera toxin after 16 hrs (RVb=1.6 +/- 0.2 ml/cm); type: functional, Oryctolagus cuniculus, Ileum
[4] = Inhibition of intestinal fluid accumulation in rabbit ligated ileal loop model assessed as fluid level at 10.5 mM injected in presence of heat labile enterotoxin after 16 hrs (RVb=5.5 +/- 1 ml); type: functional, Oryctolagus cuniculus, Ileum
How it was run: (§1)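 Rabbits were starved overnight with free access to water, then anesthetized. The ileum was tied into consecutive 7-cm loops proximal to the mesoappendix. LT-containing cell lysate (750 μl) was injected alone or with sodium linolate. After 16 h the fluid in each loop was collected and expressed as ml per cm loop length. Results are means ± SD of three independent experiments.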

Escherichia coli = assay: Binding affinity to enterotoxigenic Escherichia coli 12566 heat-labile enterotoxin assessed as inhibition of heat-labile enterotoxin binding to ganglioside GM1 receptor
How it was run: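 A clarified sonicated PBS lysate of E. coli 12566 containing LT (90 μl) was incubated with or without ligand in 100 μl for 15 min at room temperature. Samples were serially diluted onto immobilized GM1 and detected by ELISA with polyclonal rabbit anti-CT serum as primary antibody.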

Vibrio cholerae [5] = assay: Binding affinity to Vibrio cholerae cholera toxin assessed as decrease in fluorescence intensity by fluorescence emission spectroscopy
Oryctolagus cuniculus [6] = species on record: Oryctolagus cuniculus; assay: Inhibition of intestinal fluid accumulation in rabbit ligated ileal loop model at 3.3 mM injected in presence of cholera toxin after 16 hrs; type: functional; details: Ileum
Vibrio cholerae [7] = assay: Blockade of anti-CT antibody binding site of Vibrio cholerae cholera toxin preincubated for 15 mins before addition of anti-CT immunoglobulin G by immunoprecipitation-based SDS-PAGE
Oryctolagus cuniculus [8] = species on record: Oryctolagus cuniculus; assay: Inhibition of intestinal fluid accumulation in rabbit ligated ileal loop model at 21 mM injected in presence of heat labile enterotoxin after 16 hrs; type: functional; details: Ileum; how it was run: as §1
Oryctolagus cuniculus [9] = species on record: Oryctolagus cuniculus; assay: Inhibition of intestinal fluid accumulation in rabbit ligated ileal loop model injected in presence of cholera toxin after 16 hrs; type: functional; details: Ileum
Vibrio cholerae [10] = assay: Binding affinity to Vibrio cholerae cholera toxin assessed as inhibition of cholera toxin binding to ganglioside GM1 receptor relative to ganglioside GM1 receptor antagonist […]
Vibrio cholerae [11] = assay: Binding affinity to Vibrio cholerae cholera toxin assessed as apparent isoelectric point at 100 mM by isoelectric focusing analysis (isoelectric point Rvb=6.8)

CCCCC/C=C\C/C=C\CCCCCCCC(=O)O [LINOLEIC ACID]
IC50 [1]: 410 µM

CCCCC/C=C\C/C=C\CCCCCCCC(=O)[O-].[Na+] [SODIUM LINOLATE]
Kd [2]: 130 µM
Activity [3]: 0.76 mL/cm
Activity [4]: 1 mL

CCCCCCCC/C=C\CCCCCCCC(=O)O [OLEIC ACID]
IC50 [1]: 410 µM
inhibition (Escherichia coli): Active
Kd [2]: 160 µM

CCCCC/C=C\C/C=C\C/C=C\C/C=C\CCCC(=O)O [ARACHIDONIC ACID]
IC50 [1]: 380 µM
inhibition (Escherichia coli): Active
Kd [2]: 180 µM

CCCCCCCCCCCCCCCC(=O)O [PALMITIC ACID]
IC50 [1]: 5800 µM

CCCCC/C=C\C/C=C\CCCCCCCC(=O)O
Activity (Vibrio cholerae [5]): Active
inhibition (Oryctolagus cuniculus [6]): Active
inhibition (Escherichia coli): Active
Activity (Vibrio cholerae [7]): inactive
Activity (Oryctolagus cuniculus [8]): Active
Activity (Oryctolagus cuniculus [9]): Dose-dependent effect
Ratio (Vibrio cholerae [10]): 200
Activity (Vibrio cholerae [11]): Active

CCCCCCCCCCCCCCCCCC(=O)O [STEARIC ACID]
IC50 [1]: 5270 µM
